Screening data from PubChem.
Compounds with a hit are over-represented: about 4.9% of the library has one in this group of screens.
STAT1 inh – STAT1 signaling inhibitors, primary screen, cell-based, HTS, luciferase reporter; NIH 3T3 STAT1-luciferase reporter, IFN-gamma, luminescence; inhibition, % at 5.5 µM; hit rate 0.35% among 200,000;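 active means inhibition above a set limit, the mean inhibition across all tested compounds plus 3 SD, cut at about 34% in these data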;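 further: 0% = IFN-gamma with DMSO and 100% = IFN-gamma with 300 µM nifuroxazide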
STAT3 blocker – IL-6 driven STAT3 reporter inhibitors, primary screen, U3A cells, luciferase, luminescence, MLSCN library; hit rate 0.89% among 190,000; IL-6 STAT3-luciferase reporter; host cell line lacks STAT1; inhibition, % at 5.5 µM; AID 862, 2007;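 active means inhibition above the mean inhibition across all screened compounds plus 3 SD, cut at about 44% in these data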;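 further: 0% = DMSO only wells and 100% = 100 µM nifuroxazide control wells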
STAT3 activator – IL-6 driven STAT3 reporter potentiators, primary screen, U3A cells, luciferase, luminescence, MLSCN library | IL-6 STAT3-luciferase reporter; 100% = signal with IL-6 EC80 alone | activation (% of control), % at 5.6 µM | hit rate 0.91% among 190,000;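 active means activation above the screen-wide mean of compound activation plus 3 SD, cut at about 130% in these data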;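 further: 0% = background luminescence of wells with medium and substrate only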
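Test system: STAT3-luciferase reporter U3A cells; Detection: reporter luminescence signal; Times: 1 h compound pre-exposure, 6 h IL-6 stimulation, 37 °C; Benchmarks: IL-6-only high control; Also added: IL-6 stimulus at 33 ng/mL final.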
APP 5'UTR act – activators of APP 5'UTR luciferase reporter, primary screen, SH-SY5Y cells. AID 1276, 2008. activation, % at 2 µM. hit rate 1% among 190,000. SH-SY5Y APP 5'UTR luciferase reporter, luminescence; zero percent = DMSO vehicle wells;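 active means activation above a set limit, based on mean plus 3 SD of controls, cut at about 140% in these data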
NF-kB neuron act – activators of NF-kB expression in neurons, primary screen, cell-based, HTS. human neuronal cells, NF-kB reporter expression; hits give high values. hit rate 1.6% among 190,000. fold change at 12.5 µM; in the data active means fold change above about 3.3
STAT1 act – STAT1 signaling activators, primary screen, cell-based, HTS, luciferase reporter. hit rate 2.6% among 200,000. NIH 3T3 STAT1-luciferase reporter, IFN-gamma, luminescence; 100% = IFN-gamma alone, no compound. AID 932, 2007. activation (% of control), % at 5.5 µM;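 active means activation above the screen-wide mean activation plus 3 SD, cut at about 130% in these data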;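 further: raw ratio to IFN-gamma control signal so 100% means no change and 0% no light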
The depositor's hits bear a star.

How did CCOC(=O)N1CCN(C(=O)C(C)N(c2ccc(Oc3ccccc3)cc2)S(C)(=O)=O)CC1 (configuration not stated) do in these assays?
STAT1 inh: -2; STAT3 blocker: 13; STAT3 activator: 93; APP 5'UTR act: 2; NF-kB neuron act: 0.87; STAT1 act: 100

What do the screens show for `O=C(COC(=O)c1cccs1)c1ccccc1`?
STAT1 inh: -34; STAT3 blocker: 0; STAT3 activator: 105; APP 5'UTR act: 55; NF-kB neuron act: 4.6*; STAT1 act: 131*

How did COc1ccc(/C=N/NC(=O)c2cccc(NC(C)=O)c2)c(OC)c1 do in these assays?
STAT1 inh: -4; STAT3 blocker: 9; STAT3 activator: 103; APP 5'UTR act: -10; NF-kB neuron act: 0.87; STAT1 act: 103

How did CC(C)N=Cc1c(O)[nH]c2ccccc12 do in these assays?
STAT1 inh: 4; STAT3 blocker: 28; STAT3 activator: 81; APP 5'UTR act: -4; NF-kB neuron act: 1.4; STAT1 act: 96

Results for Cc1c(C)n(Cc2ccccc2)c2ccc(C(=O)OCCN(C)C)cc12 ?
STAT1 inh: -16; STAT3 blocker: 9; STAT3 activator: 95; APP 5'UTR act: 6; NF-kB neuron act: 1.1; STAT1 act: 113

How did O=C(N/C=C/c1ccccc1)Nc1ccc(Cl)cc1 do in these assays?
STAT1 inh: -45; STAT3 blocker: 7; STAT3 activator: 95; APP 5'UTR act: 58; NF-kB neuron act: 1.3; STAT1 act: 141*

How did COc1ccc(N2CCN(C(=O)CCN3C(=S)NC(C)(C)CC3C)CC2)cc1 (configuration not stated) do in these assays?
STAT1 inh: -1; STAT3 blocker: 8; STAT3 activator: 97; APP 5'UTR act: 28; NF-kB neuron act: 1; STAT1 act: 100

How did CCN(CC)c1ccc2cc(-c3nc(-c4ccc(OC)cc4)cs3)c(=O)oc2c1 do in these assays?
STAT1 inh: 2; STAT3 blocker: 10; STAT3 activator: 93; APP 5'UTR act: 10; NF-kB neuron act: 1; STAT1 act: 99

What do the screens show for `O=C(Nc1ccc(NC(=O)c2cccs2)cc1Cl)c1ccco1`?
STAT1 inh: -35; STAT3 blocker: 18; STAT3 activator: 94; APP 5'UTR act: 72; NF-kB neuron act: 2.3; STAT1 act: 131*

What do the screens show for `CCc1ccc(-c2csc(-c3c[nH]c4ccccc34)n2)cc1`?
STAT1 inh: -36; STAT3 blocker: -14; STAT3 activator: 112; APP 5'UTR act: 40; NF-kB neuron act: 2.7; STAT1 act: 132*

How did Cc1ccc(NC(=O)c2ccc(OC(=O)c3cc4ccccc4o3)cc2)cc1 do in these assays?
STAT1 inh: -27; STAT3 blocker: -12; STAT3 activator: 111; APP 5'UTR act: 38; NF-kB neuron act: 1.9; STAT1 act: 134*

What do the screens show for `Cc1ccc(/C(N)=N/OC(=O)c2ccc(Cl)cc2Cl)cc1`?
STAT1 inh: -45; STAT3 blocker: -10; STAT3 activator: 106; APP 5'UTR act: 154*; NF-kB neuron act: 1.6; STAT1 act: 140*

Results for O=[N+]([O-])c1ccc(-c2nc3ccc([N+](=O)[O-])cc3[nH]2)cc1 ?
STAT1 inh: -35; STAT3 blocker: 18; STAT3 activator: 94; APP 5'UTR act: 30; NF-kB neuron act: 1.4; STAT1 act: 131*

Results for COc1ccccc1NC(=O)CSc1nnc(COc2ccccc2OC)n1C ?
STAT1 inh: 2; STAT3 blocker: -1; STAT3 activator: 106; APP 5'UTR act: -3; NF-kB neuron act: 0.81; STAT1 act: 97

What do the screens show for `Nc1nc(-c2ccc(-c3ccccc3)cc2)cs1`?
STAT1 inh: -43; STAT3 blocker: 23; STAT3 activator: 82; APP 5'UTR act: 179*; NF-kB neuron act: 7.9*; STAT1 act: 141*

How did O=C(NNc1nc2cc3c(cc2s1)OCCO3)c1ccc(F)cc1 do in these assays?
STAT1 inh: 0; STAT3 blocker: 8; STAT3 activator: 94; APP 5'UTR act: -17; NF-kB neuron act: 1.5; STAT1 act: 98

How did CCCCn1cnc(C(=O)OCC)c1N do in these assays?
STAT1 inh: -1; STAT3 blocker: 1; STAT3 activator: 98; APP 5'UTR act: 0; NF-kB neuron act: 1.7; STAT1 act: 101
